Experimental data taken from ChEMBL document CHEMBL1145471, “Small molecule regulators of autophagy identified by an image-based high-throughput screen” (Proc Natl Acad Sci U S A, 2007).

What was measured:
Type in all cases: functional
H4 [1] = test: Induction of light chain 3-GFP level in human H4 cells at 6.1 uM after 24 hrs by high throughput fluorescence microscopy relative to control
In short: (§1)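 H4 cells stably expressing LC3-GFP, kept in DMEM/10% FBS at 37°C, 5% CO2, were seeded in 96-well plates and exposed to compound for 24 h. Cells were then fixed in 4% paraformaldehyde and stained with 3 μg/ml DAPI. Automated fluorescence microscopy scored the number, size and intensity of LC3-GFP spots. Values are percent of DMSO wells, in triplicate, mean ± SD. Rapamycin served as positive control.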

H4 [2] = test: Effect on FYVE-RFP+ vesicle intensity per cell in human H4 cells after 4 hrs relative to control; parameters: concentration or dose not given beside the values
In short: (§2)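 H4 cells stably expressing FYVE-RFP (H4-FYVE), grown in DMEM with 10% FBS, penicillin/streptomycin and 2 mM L-glutamine at 37°C, 5% CO2, seeded in 96-well plates and exposed to compound. Fixed in 4% paraformaldehyde, nuclei stained with 3 μg/ml DAPI, FYVE-RFP+ vesicles quantified by high-throughput fluorescence microscopy against DMSO control. Triplicate wells, mean ± SD.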

H4 [3] = test: Increase in light chain 3-GFP+ autophagosome vesicle area per cell in human H4 cells at 6.1 uM after 24 hrs by high throughput fluorescence microscopy relative to control
In short: (§3)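 H4 cells stably expressing LC3-GFP, seeded in 96-well plates and exposed to compound for 24 h; fixed in 4% paraformaldehyde, nuclei stained with 3 μg/ml DAPI. Automated fluorescence microscopy scored number, size and intensity of LC3-GFP spots; values expressed relative to DMSO-treated wells, rapamycin positive control. Triplicate wells, mean ± SD; experiments repeated three times.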

H4 [4] = test: Increase in long-lived protein degradation in human H4 cells after 24 hrs relative to control; parameters: concentration or dose not given beside the values
H4 [5] = test: Increase in light chain 3-GFP+ autophagosome vesicle number per cell in human H4 cells at 6.1 uM after 24 hrs by high throughput fluorescence microscopy relative to control; in short: as §1
H4 [6] = test: Increase in long-lived protein degradation in human H4 cells after 4 hrs relative to control; parameters: concentration or dose not given beside the values
H4 [7] = test: Increase in long-lived protein degradation in human H4 cells after 2 hrs relative to control; parameters: concentration or dose not given beside the values
H4 [8] = test: Increase in long-lived protein degradation in human H4 cells after 1 hr relative to control; parameters: concentration or dose not given beside the values
H4 [9] = test: Effect on FYVE-RFP+ vesicle intensity per cell in human H4 cells after 2 hrs relative to control; parameters: concentration or dose not given beside the values; in short: as §2
H4 [10] = test: Increase in light chain 3-GFP+ autophagosome vesicle intensity per cell in human H4 cells at 6.1 uM after 24 hrs by high throughput fluorescence microscopy relative to control; in short: as §3
H4 [11] = test: Effect on FYVE-RFP+ vesicle intensity per cell in human H4 cells after 8 hrs relative to control; parameters: concentration or dose not given beside the values; in short: as §2
H4 [12] = test: Decrease in FYVE-RFP+ vesicle intensity per cell in human H4 cells after 4 hrs relative to control; parameters: concentration or dose not given beside the values; in short: as §2
H4 [13] = test: Increase in light chain 3-GFP+ autophagosome vesicle number per cell in human H4 cells at 3.6 uM after 24 hrs by high throughput fluorescence microscopy relative to control
In short: (§4)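 H4 cells stably expressing LC3-GFP were grown in DMEM with 10% FBS and 2 mM L-glutamine at 37°C, 5% CO2. They were exposed to each compound for 24 h, with DMSO as negative and rapamycin as positive control. Cells were then fixed in 4% paraformaldehyde and stained with 3 μg/ml DAPI. High-throughput fluorescence imaging scored LC3-GFP spot number, size and intensity, expressed relative to DMSO. Mean ± SD of triplicates; experiments repeated three times.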

H4 [14] = test: Increase in light chain 3-GFP+ autophagosome vesicle area per cell in human H4 cells at 3.6 uM after 24 hrs by high throughput fluorescence microscopy relative to control
In short: (§5)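 H4 cells stably expressing LC3-GFP, seeded in 96-well plates and exposed to compound for 24 h; screening concentrations were 3–12 μM, with rapamycin 0.22 μM and bafilomycin A1 0.40 μM. Cells fixed in 4% paraformaldehyde and stained with 3 μg/ml DAPI. Number, size and intensity of LC3-GFP spots measured by high-throughput fluorescence microscopy and expressed as percent of DMSO-treated wells. Rapamycin was the positive control. Triplicate wells, mean ± SD; experiments repeated three times.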

H4 [15] = test: Decrease in FYVE-RFP+ vesicle intensity per cell in human H4 cells after 2 hrs relative to control; parameters: concentration or dose not given beside the values; in short: as §2
H4 [16] = test: Decrease in FYVE-RFP+ vesicle intensity per cell in human H4 cells after 8 hrs relative to control; parameters: concentration or dose not given beside the values; in short: as §2
H4 [17] = test: Increase in light chain 3-GFP+ autophagosome vesicle intensity per cell in human H4 cells at 3.6 uM after 24 hrs by high throughput fluorescence microscopy relative to control; in short: as §5
H4 [18] = test: Induction of light chain 3-GFP level in human H4 cells at 3.6 uM after 24 hrs by high throughput fluorescence microscopy relative to control
In short: (§6)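 H4 cells stably expressing LC3-GFP, grown in DMEM with 10% FBS, penicillin/streptomycin and 2 mM L-glutamine at 37°C, 5% CO2. Cells were seeded in 96-well plates and exposed to library compounds at 3–12 μM for 24 h, then fixed in 4% paraformaldehyde and stained with 3 μg/ml DAPI. LC3-GFP spot number, size and intensity were measured by high-throughput fluorescence microscopy and expressed relative to DMSO. Triplicates, mean ± SD.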

H4 [19] = test: Increase in light chain 3-GFP+ autophagosome vesicle area per cell in human H4 cells at 3.4 uM after 24 hrs by high throughput fluorescence microscopy relative to control; in short: as §3
H4 [20] = test: Increase in FYVE-RFP+ vesicle intensity per cell in human H4 cells after 8 hrs relative to control; parameters: concentration or dose not given beside the values; in short: as §2
H4 [21] = test: Increase in FYVE-RFP+ vesicle intensity per cell in human H4 cells after 2 hrs relative to control; parameters: concentration or dose not given beside the values; in short: as §2
H4 [22] = test: Increase in light chain 3-GFP+ autophagosome vesicle number per cell in human H4 cells at 3.4 uM after 24 hrs by high throughput fluorescence microscopy relative to control; in short: as §3
H4 [23] = test: Increase in light chain 3-GFP+ autophagosome vesicle intensity per cell in human H4 cells at 3.4 uM after 24 hrs by high throughput fluorescence microscopy relative to control; in short: as §3
H4 [24] = test: Increase in FYVE-RFP+ vesicle intensity per cell in human H4 cells after 4 hrs relative to control; parameters: concentration or dose not given beside the values; in short: as §2
H4 [25] = test: Induction of light chain 3-GFP level in human H4 cells at 3.4 uM after 24 hrs by high throughput fluorescence microscopy relative to control; in short: as §1
H4 [26] = test: Increase in light chain 3-GFP+ autophagosome vesicle intensity per cell in human H4 cells at 5.9 uM after 24 hrs by high throughput fluorescence microscopy relative to control; in short: as §4
H4 [27] = test: Induction of light chain 3-GFP level in human H4 cells at 5.9 uM after 24 hrs by high throughput fluorescence microscopy relative to control; in short: as §6
H4 [28] = test: Increase in light chain 3-GFP+ autophagosome vesicle number per cell in human H4 cells at 5.9 uM after 24 hrs by high throughput fluorescence microscopy relative to control; in short: as §4
H4 [29] = test: Increase in light chain 3-GFP+ autophagosome vesicle area per cell in human H4 cells at 5.9 uM after 24 hrs by high throughput fluorescence microscopy relative to control; in short: as §5

Structure (SMILES) | Activity (H4 [4]) | Activity (H4 [6]) | Activity (H4 [7]) | Activity (H4 [8]) | Activity (H4 [20]) | Activity (H4 [21]) | Activity (H4 [24]) | also measured
CC1=C2C[C@H]3[C@@H](CC=C4C[C@@H](O)CC[C@@]43C)[C@@H]2CC[C@]12O[C@@H]1C[C@H](C)CN[C@H]1[C@H]2C [CYCLOPAMINE] | 103.97% | 109.69% | 111.02% | 91.74% |  |  |  | Activity (H4 [1]): 110.76%; Activity (H4 [2]): 75.21%; Activity (H4 [3]): 511.72%; Activity (H4 [5]): 313.88%; Activity (H4 [9]): 108.75%; Activity (H4 [10]): 1564.12%; Activity (H4 [11]): 96.38%
CC[C@@]1([C@@H]2O[C@@H]([C@H]3O[C@@](O)(CO)[C@H](C)C[C@@H]3C)C[C@@H]2C)CC[C@H]([C@]2(C)CC[C@]3(C[C@H](O)[C@@H](C)[C@@H]([C@@H](C)[C@@H](OC)[C@H](C)C(=O)O)O3)O2)O1 [MONENSIN] | 107.54% | 109.16% | 123.64% | 107.28% |  |  |  | Activity (H4 [12]): 66.44%; Activity (H4 [13]): 312.92%; Activity (H4 [14]): 418.31%; Activity (H4 [15]): 81.22%; Activity (H4 [16]): 59.14%; Activity (H4 [17]): 639.29%; Activity (H4 [18]): 92.38%
CO[C@@H]1C[C@@H](C[C@H]2CC[C@H](C)[C@H]([C@@H](C)C(=O)O)O2)O[C@]2(O[C@](C)([C@H]3CC[C@@](C)([C@@H]4O[C@@H]([C@H]5O[C@@](O)(CO)[C@H](C)C[C@@H]5C)C[C@@H]4C)O3)C[C@H]2C)[C@@H]1C [NIGERICIN] | 95.98% | 96.9% | 88.14% | 91.75% | 140.54% | 148.43% | 145.4% | Activity (H4 [19]): 551.04%; Activity (H4 [22]): 375.67%; Activity (H4 [23]): 747.88%; Activity (H4 [25]): 106.9%
CN(C)C[C@H](O)Cn1c2ccc(Br)cc2c2cc(Br)ccc21 [WISKOSTATIN] | 97.71% | 92.99% | 90.21% | 68.51% | 131.93% | 267.9% | 240.08% | Activity (H4 [26]): 2401.38%; Activity (H4 [27]): 96.96%; Activity (H4 [28]): 789.24%; Activity (H4 [29]): 1226.54%
